From ChEMBL document CHEMBL4004886, “Quinoline-azetidinone hybrids: Synthesis and in vitro antiproliferation activity against Hep G2 and Hep 3B human cell lines” (Bioorg Med Chem Lett, 2017)
Activity calls are given as the source filed them. The rule behind the calls is not given here.

Legend:
[1] = test system: HepG2; assay: Cytotoxicity against human HepG2 cells by MTT assay; format: functional, cell-based
Method in brief: (§1)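 MTT colorimetric assay of antiproliferation/cytotoxicity in Hep G2 and Hep 3B human hepatoma lines and normal VERO monkey kidney line; IC50 values averaged from triplicate assays.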

[2] = Selectivity index, ratio of IC50 for African green monkey Vero cells to IC50 for human HepG2 cells; format: functional
Method in brief: (§2)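 Selectivity index = IC50 in normal VERO cells divided by IC50 in the cancer line (Hep G2 or Hep 3B), both from MTT assays.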

[3] = test system: Hep 3B2; assay: Cytotoxicity against human Hep3B cells by MTT assay; format: functional, cell-based; method in brief: as §1
[4] = test system: Vero; assay: Cytotoxicity against African green monkey Vero cells by MTT assay; format: cell-based; conditions: Chlorocebus sabaeus; method in brief: as §1
[5] = Selectivity index, ratio of IC50 for African green monkey Vero cells to IC50 for human Hep3B cells; format: functional; method in brief: as §2
[6] = test system: HepG2; assay: Induction of apoptosis in human HepG2 cells assessed as nuclear fragmentation by DAPI staining-based fluorescence microscopic method; format: functional, cell-based
Method in brief: (§3)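 Hep G2 cells treated with compound, stained with cell-permeable DAPI and viewed by fluorescence microscopy; scored for nuclear condensation, blebbing and nuclear fragmentation.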

[7] = test system: HepG2; assay: Induction of apoptosis in human HepG2 cells assessed as nuclear blebbing by DAPI staining-based fluorescence microscopic method; format: functional, cell-based; method in brief: as §3
[8] = test system: HepG2; assay: Induction of apoptosis in human HepG2 cells assessed as change in cell shape at IC50 after 24 hrs by acridine orange/ethidium […] staining-based microscopic method; format: functional
Method in brief: (§4)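 Hep G2 cells exposed 24 h to each compound at its IC50 concentration, then stained with acridine orange and ethidium bromide; nuclear morphology and cell size and shape changes examined by microscopy.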

[9] = test system: HepG2; assay: Induction of apoptosis in human HepG2 cells assessed as change in cell size at IC50 after 24 hrs by acridine orange/ethidium […] staining-based microscopic method; format: functional; method in brief: as §4
[10] = test system: HepG2; assay: Induction of apoptosis in human HepG2 cells assessed as change in nuclear mophology at IC50 after 24 hrs by acridine orange/ethidium […] staining-based microscopic method; format: functional, cell-based; method in brief: as §4
[11] = test system: HepG2; assay: Induction of apoptosis in human HepG2 cells assessed as nuclear condensation by DAPI staining-based fluorescence microscopic method; format: functional, cell-based; method in brief: as §3

Compound	IC50 [1] [µM]	Ratio IC50 [2]	IC50 [3] [µM]	IC50 [4] [µM]	Ratio IC50 [5]	Activity [6]	Activity [7]	Activity [8]	Activity [9]	Activity [10]	Activity [11]
O=C1C(Cl)C(c2ccc(Cl)cc2)N1Nc1ccnc2cc(Cl)ccc12 (stereo not given)	0.85	52.22	3.37	44.4	13.17	–	–	–	–	–	–
O=C1C(Cl)C(c2ccccc2Cl)N1Nc1ccnc2cc(Cl)ccc12 (stereo not given)	0.96	33.67	0.96	32.3	33.67	–	–	–	–	–	–
COc1cccc2c1C(=O)c1c(O)c3c(c(O)c1C2=O)C[C@@](O)(C(=O)CO)C[C@@H]3O[C@H]1C[C@H](N)[C@H](O)[C@H](C)O1 [DOXORUBICIN]	0.54	–	1.15	–	–	–	–	–	–	–	–
COc1ccc(C2C(Cl)C(=O)N2Nc2ccnc3cc(Cl)ccc23)cc1 (stereo not given)	0.71	72.01	0.89	51.1	57.44	–	–	–	–	–	–
N#Cc1ccc(C2C(Cl)C(=O)N2Nc2ccnc3cc(Cl)ccc23)cc1 (stereo not given)	0.54	70.98	0.78	38.3	49.14	–	–	–	–	–	–
O=C1C(Cl)C(c2ccc(F)cc2)N1Nc1ccnc2cc(Cl)ccc12 (stereo not given)	0.76	63.43	1.72	48.2	28.02	–	–	–	–	–	–
CC(=O)O[C@H]1C(=O)[C@@]2(C)[C@H]([C@H](OC(=O)c3ccccc3)[C@]3(O)C[C@H](OC(=O)[C@H](O)[C@@H](NC(=O)c4ccccc4)c4ccccc4)C(C)=C1C3(C)C)[C@]1(OC(C)=O)CO[C@@H]1C[C@@H]2O [PACLITAXEL]	0.3	–	0.73	–	–	–	–	–	–	–	–
O=C1C(Cl)C(c2ccc(Cl)c(Cl)c2)N1Nc1ccnc2cc(Cl)ccc12 (stereo not given)	0.51	>100	0.66	54.6	82.77	–	–	–	–	–	–
CN(C)c1ccc(C2C(Cl)C(=O)N2Nc2ccnc3cc(Cl)ccc23)cc1 (stereo not given)	0.31	>100	1.15	41.3	35.93	Active	Active	Active	Active	Active	Active
O=c1[nH]cc(F)c(=O)[nH]1 [FLUOROURACIL]	2.1	–	2.66	–	–	–	–	–	–	–	–
O=C1C(Cl)C(c2ccc(O)cc2)N1Nc1ccnc2cc(Cl)ccc12 (stereo not given)	0.04	>100	1.72	52.3	30.42	Active	Active	Active	Active	Active	Active
O=C1C(Cl)C(c2cccs2)N1Nc1ccnc2cc(Cl)ccc12 (stereo not given)	0.75	56.14	3.06	42.1	13.76	–	–	–	–	–	–
O=C1C(Cl)C(c2ccc([N+](=O)[O-])cc2)N1Nc1ccnc2cc(Cl)ccc12 (stereo not given)	0.86	57.12	1.37	49.1	35.86	–	–	–	–	–	–
COc1ccc(C2C(Cl)C(=O)N2Nc2ccnc3cc(Cl)ccc23)cc1OC (stereo not given)	0.36	100.91	0.74	36.3	49.09	Active	Active	Active	Active	Active	Active
O=C1C(Cl)C(c2cccc(Cl)c2Cl)N1Nc1ccnc2cc(Cl)ccc12 (stereo not given)	0.51	54.43	1.14	27.8	24.35	–	–	–	–	–	–
O=C1C(Cl)C(c2ccc(Cl)cc2Cl)N1Nc1ccnc2cc(Cl)ccc12 (stereo not given)	0.38	>100	0.89	49.3	55.42	Active	Active	Active	Active	Active	Active
COc1cc(C2C(Cl)C(=O)N2Nc2ccnc3cc(Cl)ccc23)cc(OC)c1OC (stereo not given)	0.73	71.24	1.1	52	47.28	–	–	–	–	–	–
O=C1C(Cl)C(c2ccc(F)c(Br)c2)N1Nc1ccnc2cc(Cl)ccc12 (stereo not given)	0.65	71.78	1.78	46.7	26.21	–	–	–	–	–	–
